The record followed here is ChEMBL document CHEMBL3785023, “Development and Pharmacological Characterization of Selective Blockers of 2-Arachidonoyl Glycerol Degradation with Efficacy in Rodent Models of Multiple Sclerosis and Pain” (J Med Chem, 2016).

Data set [1] concerns Mus musculus. The data set can be described thus: Antinociceptive activity in CD-1 mouse assessed as inhibition of formalin-induced early phase pain response at 0.1 to 0.3 mg/kg, ip dosed 10 mins before formalin injection measured every 5 mins for 60 mins in presence of CB1 antagonist/inverse agonist AM251. It is filed as functional, organism-based. A digest of the protocol:
(§1)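 Male CD-1 mice, n = 6 per group, injected with formalin (1.25% in saline, 30 μL) into the dorsal hind paw. Inhibitor (0.1 or 0.3 mg/kg i.p. in 0.5% DMSO/saline) given 10 min before formalin. Where used, AM251 or AM630 (1 mg/kg i.p.) given 10 min before the inhibitor. Time spent lifting, licking, shaking or flinching the injected paw recorded every 5 min over 60 min.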

Data set [2] relates to Mus musculus. Kind of data set: Inhibition of demyelination in experimental autoimmune encephalomyelitis C57BL/6J mouse spinal cord at 3 mg/kg, ip administered post CB1 antagonist/inverse agonist AM251 addition by luxol fast blue staining based microscopic analysis. It is filed as functional, organism-based. In a few lines: (§2)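 EAE induced in female C57BL/6J mice with MOG35-55, then 3 mg/kg i.p. daily. AM251 or AM630 (1 mg/kg), where used, given 10 min before each dose. Spinal cord white matter stained with Luxol Fast Blue and demyelinated areas assessed by microscopy.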

Data set [3] has as its system Mus musculus. The data set can be described thus: Reduction of IBA1 positive cells in white matter anterior fasciculus of experimental autoimmune encephalomyelitis C57BL/6J mouse spinal cord at 3 mg/kg, ip by immunofluorescence assay. It is filed as functional, organism-based. A digest of the protocol: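 Female C57BL/6J mice immunized with MOG35-55 received 3 mg/kg i.p. daily. Spinal cord white matter (anterior fasciculus) was stained for Iba1, with DAPI nuclear counterstain. Iba1-positive cells were counted per optic field. One-way ANOVA with Bonferroni test.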

In data set [4] the test system is Mus musculus. Kind of data set: Reduction of IBA1 positive cells in white matter anterior fasciculus of experimental autoimmune encephalomyelitis C57BL/6J mouse spinal cord at 3 mg/kg, ip administered post CB2 antagonist/inverse agonist AM630 addition by immunofluorescence assay. It is filed as functional, organism-based. In a few lines:
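MOG35-55-immunized female C57BL/6J mice were given 3 mg/kg i.p. daily. AM251 or AM630, each at 1 mg/kg, was given 10 min before each dose. Iba1 immunofluorescence with DAPI was done on spinal cord white matter (anterior fasciculus). Positive cells were counted per optic field. One-way ANOVA with Bonferroni test.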

For data set [5], the system named is Mus musculus. The data set can be described thus: Antinociceptive activity in CD-1 mouse assessed as inhibition of formalin-induced pain response at 0.1 to 0.3 mg/kg, ip dosed 10 mins before formalin injection measured during late phase. It is filed as functional, organism-based. In a few lines: as §1
Data set [6] concerns Mus musculus. Kind of data set: Inhibition of demyelination in experimental autoimmune encephalomyelitis C57BL/6J mouse spinal cord at 3 mg/kg, ip by luxol fast blue staining based microscopic analysis. It is filed as functional, organism-based. In a few lines: as §2
The test system of data set [7] is Heart. Kind of data set: Cardiotoxicity in Langendorff-perfused Sprague-Dawley rat heart assessed as corrected time duration of action potential at 0.001 uM by ECG analysis (reference value: 155.26 +/- 2.96 milliseconds). It is filed as toxicity, tissue-based.
Data set [8] relates to Heart. The data set can be described thus: Cardiotoxicity in Langendorff-perfused Sprague-Dawley rat heart assessed as atrioventricular conduction time at 0.1 uM by ECG analysis (reference value: 45.62 +/- 4.49 milliseconds). It is filed as toxicity, tissue-based.
Data set [9] deals with Salmonella typhimurium. The data set can be described thus: Mutagenicity in Salmonella typhimurium TA100 assessed as increase in number of colonies at 1 uM by Ames test. It is filed as toxicity, organism-based. The note with it: salmonella enterica subsp. enterica serovar typhimurium. For orientation: The Ames test uses bacterial strains that need an amino acid and regain growth without it when mutated back.

For data set [10], the system named is Heart. Kind of data set: Cardiotoxicity in Langendorff-perfused Sprague-Dawley rat heart assessed as corrected time duration of action potential at 1 uM by ECG analysis (reference value: 155.26 +/- 2.96 milliseconds). It is filed as toxicity, tissue-based.
The test system of data set [11] is Heart. The data set can be described thus: Cardiotoxicity in Langendorff-perfused Sprague-Dawley rat heart assessed as intraventricular conduction time at 0.001 uM by ECG analysis (reference value: 14.26 +/- 0.71 milliseconds). It is filed as toxicity, tissue-based, Cardiac ventricle.
Data set [12] deals with Heart. The data set can be described thus: Cardiotoxicity in Langendorff-perfused Sprague-Dawley rat heart assessed as intraventricular conduction time at 0.1 uM by ECG analysis (reference value: 14.26 +/- 0.71 milliseconds). It is filed as toxicity, tissue-based, Cardiac ventricle.
Data set [13] relates to Mus musculus. The data set can be described thus: Toxicity in CD-1 mouse assessed as 2-AG level in spinal cord at 0.3 mg/kg, ip by LC-MS analysis (reference value: 6.4 +/- 0.4 pmol/g). It is filed as organism-based. Particulars: in vivo. In a few lines: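 Male CD-1 mice received 0.3 mg/kg i.p. in 0.5% DMSO/saline, with formalin (1.25%, 30 µL) injected into the dorsal hind paw. Paw skin or spinal cord was taken at 5 min post-dose. Tissue was homogenized in CHCl3/MeOH/50 mM Tris-HCl (2:1:1) containing d5-2-AG, extracted with chloroform and analysed by LC-MS. n = 4; ANOVA with Bonferroni test.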

Data set [14] has as its target T1, Monoglyceride lipase (Homo sapiens, UniProt Q99685).
T1 sequence (Q99685 whole entry): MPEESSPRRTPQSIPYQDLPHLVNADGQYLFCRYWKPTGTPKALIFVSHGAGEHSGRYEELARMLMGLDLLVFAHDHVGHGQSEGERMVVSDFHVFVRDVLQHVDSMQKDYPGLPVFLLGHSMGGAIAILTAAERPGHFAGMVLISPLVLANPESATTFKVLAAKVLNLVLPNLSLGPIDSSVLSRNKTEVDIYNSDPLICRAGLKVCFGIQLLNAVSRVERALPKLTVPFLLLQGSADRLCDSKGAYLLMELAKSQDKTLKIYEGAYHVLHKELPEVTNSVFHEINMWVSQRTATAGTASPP
The data set can be described thus: Inhibition of recombinant C-terminal His6-tagged human MAGL expressed in Escherichia coli using 2-arachidonoyl-[3H]-glycerol as substrate incubated for 20 mins by scintillation counting method.

The subject of data set [15] is Salmonella typhimurium. Kind of data set: Mutagenicity in Salmonella typhimurium TA100 assessed as increase in number of colonies up to >200 uM by Ames test in presence of S9 fraction. Particulars: salmonella enterica subsp. enterica serovar typhimurium. It is filed as toxicity, organism-based.
Data set [16] concerns the target T2, Monoglyceride lipase (Rattus norvegicus, UniProt Q8R431).
T2 sequence (Q8R431 whole entry): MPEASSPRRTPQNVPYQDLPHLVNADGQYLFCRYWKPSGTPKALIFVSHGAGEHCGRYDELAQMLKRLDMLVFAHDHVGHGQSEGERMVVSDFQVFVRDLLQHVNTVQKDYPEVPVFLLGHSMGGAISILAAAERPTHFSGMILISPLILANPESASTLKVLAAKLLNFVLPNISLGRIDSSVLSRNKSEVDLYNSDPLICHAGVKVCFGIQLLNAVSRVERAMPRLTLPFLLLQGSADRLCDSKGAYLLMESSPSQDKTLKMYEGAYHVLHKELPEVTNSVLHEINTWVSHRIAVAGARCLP
Kind of data set: Inhibition of rat MAGL.

Data set [17] deals with Heart. The data set can be described thus: Cardiotoxicity in Langendorff-perfused Sprague-Dawley rat heart assessed as intraventricular conduction time at 0.01 uM by ECG analysis (reference value: 14.26 +/- 0.71 milliseconds). It is filed as toxicity, tissue-based, Cardiac ventricle.
Data set [18] concerns Heart. The data set can be described thus: Cardiotoxicity in Langendorff-perfused Sprague-Dawley rat heart assessed as heart rate at 1 uM by ECG analysis (reference value: 252.78 +/- 9.28 bpm). It is filed as toxicity, tissue-based.

The source made the active and inactive calls. No cut-off for these calls is given here.

A word on the IC50: it is the point on the concentration scale where inhibition reaches its midpoint.

On to `O=C1[C@H](c2ccc(F)cc2)[C@@H](c2ccc3c(c2)OCO3)N1C1CCN(C(=O)n2cncn2)CC1` (racemic) [listing 1 of 2 here], for which the inhibition result in the data set on Mus musculus [1] and with Mus musculus [2] was “inactive” throughout. Moreover, the outcome in the data set with Mus musculus [3] was Active. For the same molecule, the result in the data set with Mus musculus [4] was inactive. Besides, the inhibition result with Mus musculus [5] and with Mus musculus [6] was “Active” in each case.
Turning to `O=C1[C@H](c2ccc(F)cc2)[C@@H](c2ccc3c(c2)OCO3)N1C1CCN(C(=O)n2cncn2)CC1` (racemic) [listing 2 of 2 here], the Time was 157.13 ms with Heart [7]; 46.18 ms in the data set with Heart [8]; 156.78 ms with Heart [10]; 14.02 ms with Heart [11]; 13.75 ms with Heart [12]; 13.5 ms in the data set on Heart [17]. For the same molecule, the Activity result in the data set on Salmonella typhimurium [9] is on record as “Non-toxic”; with Mus musculus [13], 9.7 pmol/g; in the data set with Salmonella typhimurium [15], “Non-toxic”; in the data set with Heart [18], 255.5 bpm. Besides, the half-inhibitory concentration (IC50) at Monoglyceride lipase [14] was found to be 7.4 nM; against Monoglyceride lipase [16], 0.25 nM.
